The source made the active and inactive calls. The calls are words filed in the database; no cut-off is given here. Square brackets hold non-standard residues; d marks the D form. Peptide text beside a SMILES is read from it.
Tests used:
[1] = target: Melanocortin receptor 4 (Mus musculus) (UniProt P56450); assay: Agonist activity at mouse melanocortin receptor 4 expressed in HEK293 cells assessed as stimulation of cAMP accumulation at 100 uM incubated for 2 hrs by cAMP Alpha-screen assay relative to control; format: functional, cell-based
[2] = target: T1, Melanocortin receptor 5 (Mus musculus, UniProt P41149); assay: Agonist activity at mouse melanocortin receptor 5 expressed in HEK293 cells assessed as stimulation of cAMP accumulation incubated for 2 hrs by cAMP Alpha-screen assay; format: functional, cell-based
[3] = target: Melanocyte-stimulating hormone receptor (Mus musculus) (UniProt Q01727); assay: Agonist activity at mouse melanocortin receptor 1 expressed in HEK293 cells assessed as stimulation of cAMP accumulation at 100 uM incubated for 2 hrs by cAMP Alpha-screen assay relative to control; format: functional, cell-based
[4] = target: Melanocortin receptor 3 (Mus musculus) (UniProt P33033); assay: Agonist activity at mouse melanocortin receptor 3 expressed in HEK293 cells assessed as stimulation of cAMP accumulation at 100 uM incubated for 2 hrs by cAMP Alpha-screen assay relative to control; format: functional, cell-based
[5] = target: T2, Melanocortin receptor 4 (Homo sapiens, UniProt P32245); assay: Inverse agonist activity at human melanocortin receptor 4 expressed in HEK293 cells assessed as inhibition of basal cAMP accumulation incubated for 2 hrs by cAMP Alpha-screen assay; format: functional, cell-based
Method in brief: (§1)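 AlphaScreen cAMP assay in stably transfected HEK293 cells, with 10,000 cells/well in IBMX-containing HBSS/HEPES buffer pH 7.4. Peptide alone, up to 100 μM, 2 h at room temperature in the dark, then 2 h lysis/detection. Inverse agonism taken as percent decrease of cAMP from basal, relative to maximal NDP-MSH signal, at 100 μM. Duplicates, three independent experiments.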

[6] = target: T3, Melanocortin receptor 3 (Mus musculus, UniProt P33033); assay: Displacement of [125I]-NDP-MSH from mouse melanocortin receptor 3 expressed in HEK293 cell mebranes incubated for 1 hr by automatic gamma counting method; format: cell-based
[7] = target: Melanocortin receptor 4 (Mus musculus) (UniProt P56450); assay: Ratio of IC50 for MDE6-82-3c to IC50 for test compound for displacement of [125I]-NDP-MSH from mouse melanocortin receptor 4 expressed in HEK293 cell mebranes incubated for 1 hr by automatic gamma counting method
Method in brief: (§2)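 Cells washed, lysed 10 min with 0.1 M NaOH/1% Triton X-100, then gamma-counted. Specific binding defined with unlabelled NDP-MSH and normalized to it. Duplicate wells, two experiments. IC50 by non-linear fit. Fold difference taken relative to the Asn-parent macrocycle control.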

[8] = target: T2, Melanocortin receptor 4; assay: Ratio of IC50 for MDE6-82-3c to IC50 for test compound for displacement of [125I]-NDP-MSH from human melanocortin receptor 4 expressed in HEK293 cell membranes incubated for 1 hr by automatic gamma counting method; method in brief: as §2
[9] = target: Melanocortin receptor 4 (Mus musculus, UniProt P56450); assay: Agonist activity at mouse melanocortin receptor 4 expressed in HEK293 cells assessed as stimulation of cAMP accumulation incubated for 2 hrs by cAMP Alpha-screen assay; format: functional, cell-based
[10] = target: T3, Melanocortin receptor 3; assay: Agonist activity at mouse melanocortin receptor 3 expressed in HEK293 cells assessed as stimulation of cAMP accumulation incubated for 2 hrs by cAMP Alpha-screen assay; format: functional, cell-based
[11] = target: Melanocyte-stimulating hormone receptor (Mus musculus, UniProt Q01727); assay: Displacement of [125I]-NDP-MSH from mouse melanocortin receptor 1 expressed in HEK293 cell mebranes incubated for 1 hr by automatic gamma counting method; format: cell-based; method in brief: as §2
[12] = target: T3, Melanocortin receptor 3; assay: Antagonist activity at mouse melanocortin receptor 3 expressed in HEK293 cells assessed as inhibition of NDP-MSH-induced cAMP accumulation incubated for 2 hrs by cAMP Alpha-screen assay based Schild analysis; format: functional, cell-based; conditions: read-out: pA2 (converted)
Method in brief: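 NDP-MSH (10−6 to 10−12) plus antagonist at 10,000, 5,000, 1,000 and 500 nM, 2 h dark at room temperature. AlphaScreen cAMP read after lysis/bead step 2 h. Schild pA2; duplicates, at least three independent experiments.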

[13] = target: T1, Melanocortin receptor 5; assay: Displacement of [125I]-NDP-MSH from mouse melanocortin receptor 5 expressed in HEK293 cell mebranes incubated for 1 hr by automatic gamma counting method; format: cell-based
[14] = target: Melanocortin receptor 5 (Mus musculus) (UniProt P41149); assay: Inverse agonist activity at mouse melanocortin receptor 5 expressed in HEK293 cells assessed as inhibition of basal cAMP accumulation incubated for 2 hrs by cAMP Alpha-screen assay relative to control; format: functional, cell-based; conditions: concentration not given here; method in brief: as §1
[15] = target: Melanocortin receptor 5 (Mus musculus) (UniProt P41149); assay: Inverse agonist activity at mouse melanocortin receptor 5 expressed in HEK293 cells assessed as inhibition of basal cAMP accumulation at 100 uM incubated for 2 hrs by cAMP Alpha-screen assay relative to control; format: functional, cell-based; method in brief: as §1
[16] = target: T1, Melanocortin receptor 5; assay: Antagonist activity at mouse melanocortin receptor 5 expressed in HEK293 cells assessed as inhibition of NDP-MSH-induced cAMP accumulation incubated for 2 hrs by cAMP Alpha-screen assay based Schild analysis; format: functional, cell-based; conditions: read-out: pA2 (converted)
[17] = target: Melanocyte-stimulating hormone receptor (Mus musculus) (UniProt Q01727); assay: Ratio of IC50 for MDE6-82-3c to IC50 for test compound for displacement of [125I]-NDP-MSH from mouse melanocortin receptor 1 expressed in HEK293 cell mebranes incubated for 1 hr by automatic gamma counting method; method in brief: as §2

T1 sequence (P41149 whole entry): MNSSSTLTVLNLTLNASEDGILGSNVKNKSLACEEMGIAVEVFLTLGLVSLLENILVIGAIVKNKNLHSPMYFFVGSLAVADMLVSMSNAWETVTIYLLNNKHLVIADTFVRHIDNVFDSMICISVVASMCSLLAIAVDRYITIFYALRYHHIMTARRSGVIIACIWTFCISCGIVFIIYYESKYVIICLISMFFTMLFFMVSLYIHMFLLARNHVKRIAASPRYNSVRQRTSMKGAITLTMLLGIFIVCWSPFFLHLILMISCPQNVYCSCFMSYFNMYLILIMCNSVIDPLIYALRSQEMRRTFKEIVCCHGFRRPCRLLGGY
Chain of Melanocortin receptor 5 (Mus musculus) (P41149 whole entry): as above
Chain of Melanocyte-stimulating hormone receptor (Mus musculus) (Q01727 whole entry, looked up): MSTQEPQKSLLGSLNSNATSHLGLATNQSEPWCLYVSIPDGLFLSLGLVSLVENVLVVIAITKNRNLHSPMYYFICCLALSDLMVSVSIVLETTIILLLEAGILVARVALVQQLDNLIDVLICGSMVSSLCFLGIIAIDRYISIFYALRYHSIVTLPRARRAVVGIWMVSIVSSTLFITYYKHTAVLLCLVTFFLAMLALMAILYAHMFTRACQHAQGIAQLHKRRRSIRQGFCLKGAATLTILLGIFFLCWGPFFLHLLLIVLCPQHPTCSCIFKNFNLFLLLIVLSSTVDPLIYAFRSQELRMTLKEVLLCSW
Chain of Melanocortin receptor 4 (Mus musculus) (P56450 whole entry): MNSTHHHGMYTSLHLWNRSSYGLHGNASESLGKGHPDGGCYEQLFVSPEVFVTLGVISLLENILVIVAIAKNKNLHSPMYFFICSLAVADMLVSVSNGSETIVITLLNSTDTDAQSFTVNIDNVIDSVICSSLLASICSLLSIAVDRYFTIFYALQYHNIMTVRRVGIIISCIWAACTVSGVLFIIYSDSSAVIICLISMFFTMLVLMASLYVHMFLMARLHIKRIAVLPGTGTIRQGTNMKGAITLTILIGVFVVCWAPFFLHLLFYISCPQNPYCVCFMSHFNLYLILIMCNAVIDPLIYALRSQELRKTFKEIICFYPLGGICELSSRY
T3 sequence (P33033 whole entry): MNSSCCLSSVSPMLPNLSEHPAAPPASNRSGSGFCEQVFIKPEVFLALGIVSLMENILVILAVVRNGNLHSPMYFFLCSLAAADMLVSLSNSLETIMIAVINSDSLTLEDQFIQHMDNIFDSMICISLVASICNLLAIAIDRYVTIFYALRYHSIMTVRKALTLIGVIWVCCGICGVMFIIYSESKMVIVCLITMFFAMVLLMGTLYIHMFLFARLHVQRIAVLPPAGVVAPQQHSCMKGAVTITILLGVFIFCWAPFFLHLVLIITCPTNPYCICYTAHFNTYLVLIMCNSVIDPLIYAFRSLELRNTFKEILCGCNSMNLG
T2 sequence (P32245 whole entry): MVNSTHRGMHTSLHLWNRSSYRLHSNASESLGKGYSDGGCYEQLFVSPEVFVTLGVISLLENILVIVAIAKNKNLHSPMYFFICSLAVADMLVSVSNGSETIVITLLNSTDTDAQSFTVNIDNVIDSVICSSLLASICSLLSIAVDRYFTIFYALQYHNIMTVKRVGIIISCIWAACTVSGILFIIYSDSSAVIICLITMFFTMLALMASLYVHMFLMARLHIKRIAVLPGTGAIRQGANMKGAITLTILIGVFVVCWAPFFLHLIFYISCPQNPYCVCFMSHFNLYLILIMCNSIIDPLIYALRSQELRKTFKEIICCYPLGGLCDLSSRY
Chain of Melanocortin receptor 4 (Mus musculus, UniProt P56450) (P56450 whole entry): as the sequence (P56450 whole entry) above
Chain of Melanocyte-stimulating hormone receptor (Q01727 whole entry): as the sequence (Q01727 whole entry, looked up) above
Chain of Melanocortin receptor 3 (Mus musculus) (P33033 whole entry): as the sequence (P33033 whole entry) above

Compound | Activity [1] | Activity [4] | inhibition [14] | EC50 [2] | Activity [3] | Activity [5] | IC50 [6] | Ratio IC50 [7] | Ratio IC50 [8] | EC50 [9] | EC50 [10] | IC50 [11] | Kb [12] | IC50 [13] | inhibition [15] | Kb [16] | Ratio IC50 [17]
C[C@@H]1NC(=O)[C@H](CC(N)=O)NC(=O)[C@H](Cc2ccccc2)NC(=O)[C@H](Cc2ccccc2)NC(=O)[C@H](Cc2c[nH]cn2)NC(=O)[C@@H]2CCCN2C(=O)[C@H]2CCCN2C(=O)[C@H](Cc2ccccc2)NC1=O | – | – | – | > 100 µM | 23% | Active | > 100 µM | 300 | 300 | > 100 µM | > 100 µM | > 100 µM | > 10 µM | > 100 µM | – | – | –
C[C@@H]1NC(=O)[C@H](CC(N)=O)NC(=O)[C@H](Cc2ccccc2)NC(=O)[C@H](Cc2ccccc2)NC(=O)[C@H](CCCNC(=N)N)NC(=O)[C@@H]2CCCN2C(=O)[C@H]2CCCN2C(=O)[C@H](Cc2ccccc2)NC1=O | – | – | 10% | – | – | – | – | – | – | – | – | – | – | – | – | – | –
C[C@@H]1NC(=O)[C@H](CC(N)=O)NC(=O)[C@H](Cc2ccccc2)NC(=O)[C@H](Cc2ccccc2)NC(=O)[C@H](CS)NC(=O)[C@@H]2CCCN2C(=O)[C@H]2CCCN2C(=O)[C@H](Cc2ccccc2)NC1=O (cyclo(PCFFNAF[dP])) | – | – | – | – | 46% | inactive | > 100 µM | 90 | 300 | > 100 µM | > 100 µM | – | > 10 µM | > 100 µM | 32% | > 10 µM | 3

Continued, in another order:

Activity [1] | Activity [4] | inhibition [14] | Compound | EC50 [2] | Activity [3] | Activity [5] | IC50 [6] | Ratio IC50 [7] | Ratio IC50 [8] | EC50 [9] | EC50 [10] | IC50 [11] | Kb [12] | IC50 [13] | inhibition [15] | Kb [16] | Ratio IC50 [17]
37% | 27% | – | CC(C)[C@@H]1NC(=O)[C@H](CN)NC(=O)[C@H](Cc2ccccc2)NC(=O)[C@H](Cc2ccccc2)NC(=O)[C@H](CCCNC(=N)N)NC(=O)[C@@H]2CCCN2C(=O)[C@H]2CCCN2C(=O)[C@H](Cc2ccccc2)NC1=O | > 100 µM | 79% | Active | – | – | – | – | – | – | – | – | – | – | –
– | – | 15% | C[C@@H]1NC(=O)[C@H](CN)NC(=O)[C@H](Cc2ccccc2)NC(=O)[C@H](Cc2ccccc2)NC(=O)[C@H](CCCNC(=N)N)NC(=O)[C@@H]2CCCN2C(=O)[C@H]2CCCN2C(=O)[C@H](Cc2ccccc2)NC1=O | – | – | Active | – | – | – | – | – | – | – | – | – | – | –

Source: ChEMBL document CHEMBL4354837 (J Med Chem, 2020)
